# Compounds with a hit are over-represented: about 2.9% of the library has one in this group of screens.
# CAL PDZ FP-1: inhibitors of human CAL PDZ peptide binding; inhibition, % at 20 µM; purified CAL PDZ, TMR-peptide fluorescence polarization, 1 h; 330,000 compounds, 0.02% hits;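 active = highest replicate inhibition of at least 40%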;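 also: plate controls were DMSO neutral control wells for no effect and unlabeled competitor peptide control wells for full effect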
#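 Test system: purified CerCALP PDZ construct; Compound dosing: one concentration, 20 µM compound; Also added: TMR-labelled reporter peptide T*-PRC34 bound in PDZ groove; Read-out: inhibition from polarization loss; Controls: unlabelled peptide and DMSO controls; Signal: FP readout, S and P plane fluorescence; Incubation: 1 h at RT.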
# S100A4 MyoIIA: S100A4-myosin IIA interaction inhibition | S100A4/TAMRA-MyoIIA peptide fluorescence polarization | inhibition, % at 10.7 µM | 360,000 compounds, 0.14% hits;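 active = mean inhibition of at least 70% across replicates, with every replicate also reaching that level; inconclusive = mean inhibition reaches 70% but some replicates fall short; inactive = mean inhibition below 70%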
#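 Assay system: human S100A4 monomer with TAMRA-labelled myosin IIA peptide / Buffer or medium: Calcium-containing HEPES buffer, pH 7.2 / Reagent: TAMRA-labelled myosin IIA heavy-chain peptide probe, 5 nM / Compound: one dose per compound / Timing: polarization read 5 min after assay mix addition, stable 5–60 min / Benchmarks: neutral control DMSO, positive control TFP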
# SIRT5 inh: inhibitors of human sirtuin-5 desuccinylase. Q9NXA8. Purified SirT5, succinyl-peptide AMC, trypsin-coupled fluorescence. inhibition, % at 15 µM. 330,000 compounds, 1.1% hits; in the data active = inhibition above about 15%; inconclusive = no clear call, values can overlap the other calls
# ERAP1 inh: blocks human ERAP1 aminopeptidase activity; 340,000 compounds, 0.15% hits; Q9NZ08; recombinant ERAP1, Leu-AMC fluorescence, 60 min; inhibition, % at 10.7 µM;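 active = mean replicate inhibition of at least 30%, or all replicates individually reaching that 30% level; inactive = mean below 30% and not every replicate reaching it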;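 also: 0% = neutral control wells and 100% = L-leucinethiol positive control wells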
# DENV2 CPE: DENV2-induced cell death inhibition. 350,000 compounds, 1.7% hits. CPE inhibition, % at 9.99 µM. DENV2-infected cells, cytopathic effect rescue, plate reader; in the data active = CPE inhibition above about 20%, passing the limit was not always enough; inconclusive = no clear call, values can overlap the other calls; tested in BHK-21 cells;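 also: 0% = median of neutral control wells and 100% = median of positive control wells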
# CAL PDZ FP-2: CAL PDZ (human) peptide binding inhibition. Q9HD26. purified CAL PDZ, TMR-peptide fluorescence polarization, 1 h. inhibition, % at 24.9 µM. 300,000 compounds, 0.92% hits. AID 602252;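 active = mean inhibition of at least 30% with at least half of replicates also reaching 30%; inconclusive = no clear call, values can overlap the other calls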;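 also: 0% = DMSO neutral control and 100% = excess unlabeled competitor peptide PRC23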
# * marks the source's active call; other numbers are inactive results; ? = inconclusive; / = no result shown.
SMILES,CAL PDZ FP-1,S100A4 MyoIIA,SIRT5 inh,ERAP1 inh,DENV2 CPE,CAL PDZ FP-2
CCN(C[C@H]1[C@@H](c2ccccc2)[C@H](CO)N1CC1CC1)C(=O)c1ccccn1,/,43,0,-2,25*,/
CCCCCCN1C[C@@H](O)[C@H](n2cc(COC(=O)c3ccccc3)nn2)C[C@@H]1c1ccccc1,/,-9,12,6,-9,/
Cc1noc(C)c1NC(=O)Nc1ccc2c(c1)CC(=O)N([C@H](C)CO)C[C@@H](C)[C@@H](CN(C)Cc1ccc(-c3ccccc3)cc1)O2,/,5,16*,2,?,/
CC(C)NC(=O)Nc1cccc2c1O[C@@H](CN(C)C(=O)NC(C)C)[C@@H](C)CN([C@@H](C)CO)C2=O,/,6,2,-5,66*,/
C[C@@H]1CN([C@@H](C)CO)C(=O)Cc2cc(NC(=O)Nc3ccccc3)ccc2O[C@@H]1CN(C)S(=O)(=O)c1cn(C)cn1,/,9,-6,2,8,/
CCC(=O)Nc1ccc2c(c1)OC[C@@H](C)N(Cc1ccccc1F)C[C@H](C)[C@@H](OC)CN(C)C2=O,/,-2,7,-1,3,/
COc1ccccc1CNC(=O)C[C@@H]1C=C[C@@H](NC(=O)CC2CC2)[C@@H](CO)O1,/,-11,3,-2,-3,/
Cn1c(NCCCO)nc2c1c(=O)n(Cc1ccccc1F)c(=O)n2C,-1,1,39*,1,/,-4
COC(=O)C1=C(C)Nc2c(c(=O)n(C)c(=O)n2C)C1c1cccnc1 (centres undefined),1,/,/,/,/,-1
Cc1cnc(NC(=O)NCC2CCCC(CNC(=O)Nc3ncc(C)s3)C2)s1 (centres undefined),-1,-1,1,-2,-1,67*
CNC(=O)C[C@@H]1CC[C@@H]2[C@H](COC[C@@H](O)CN2Cc2ccncc2)O1,/,0,-2,2,25*,/
C[C@@H]1CN([C@H](C)CO)S(=O)(=O)c2ccc(-c3ccccc3)cc2O[C@H]1CN(C)C,/,1,-13,0,-3,/
CC(C)NC(=O)N(C)C[C@H]1OCCCC[C@@H](C)Oc2ccc(NS(=O)(=O)c3cccs3)cc2C(=O)N([C@H](C)CO)C[C@@H]1C,/,18,-2,2,-7,/
CC(/C=C1\SC(=S)N(NC(=O)c2ccc(C)cc2)C1=O)=C\c1ccccc1,-1,/,/,/,/,6
C[C@@H]1CN([C@@H](C)CO)C(=O)Cc2cc(NC(=O)C3CC3)ccc2O[C@@H]1CN(C)S(=O)(=O)c1ccccc1,/,7,-4,3,2,/
O=C(CN(Cc1ccccc1)C1=NCCS1)c1ccccc1,-1,0,0,2,39*,-6
COc1ccc(CCNC(=O)C(=O)Nc2nccs2)cc1OC,-1,/,/,/,/,-5
COc1cc(C2CC(=O)Oc3c(C(CCN4CCCC(C)C4)c4ccc(N(C)C)cc4)c(OC)cc(OC)c32)cc(OC)c1OC (centres undefined),0,-2,0,-3,51*,-5
C[C@H](CO)N1C[C@H](C)[C@H](CN(C)C(=O)Nc2ccccc2)Oc2ncccc2C1=O,/,11,-1,49*,-2,/
COC(=O)c1ccc(C2=NOC(C)(c3sc(-c4ccccc4)nc3C)C2)cc1 (centres undefined),0,-3,-3,2,-12,45*
CCCN1[C@@H]2c3ccc(C4=CCCCC4)c(=O)n3C[C@@H]2[C@@H](CO)[C@@H]1C(=O)N(C)C,/,1,1,2,0,/
Cc1ccccc1N1CC(O)(c2cccs2)[N+]2=C1CCCC2 (centres undefined),6,-13,-2,7,4,87*
CC1(C)Cc2c(cnn2-c2ccc(F)cc2)C(NC(=O)c2cnccn2)C1 (centres undefined),-2,-2,-2,-2,-8,-6
Cc1c(C(=O)N2CCOCC2)oc2ccccc12,-1,-2,16*,-1,1,-2
Cc1onc(-c2c(Cl)cccc2Cl)c1C(=O)N1CCN(c2ncccn2)CC1,1,-1,-2,0,-2,51*
SMILES,CAL PDZ FP-1,S100A4 MyoIIA,SIRT5 inh,ERAP1 inh,DENV2 CPE,CAL PDZ FP-2
CN(C)C1(CNC(=S)Nc2ccccc2C(F)(F)F)CCCCC1,0,0,0,-3,-4,61*
COC(=O)[C@@]1(Cc2ccccc2)[C@H]2C(=O)N(Cc3ccccc3)C(=O)[C@H]2[C@H]2CN=C(SCc3ccc(Cl)cc3)N21,1,1,-1,0,85*,-2
CCOC(=O)[C@]12CCCC=C1N(CCc1ccc(OC)c(OC)c1)C(=O)[C@H](CC(=O)NCCCN1CCCC1=O)C2,/,-4,/,-1,-3,/
Cc1ccc(N2C(=O)c3ccccc3C2=O)cc1,-1,2,-1,2,1,-4
O=C(NCCc1ccccc1)c1ccccc1NC(=O)C1CCCCC1C(=O)O (centres undefined),/,5,14,-3,44*,/
C[C@@H]1CCCCO[C@@H](CN(C)CC2CC2)[C@H](C)CN([C@H](C)CO)C(=O)c2cc(NS(C)(=O)=O)ccc2O1,/,20,-3,-2,-5,/
CCc1ccccc1N(CC(=O)O)S(C)(=O)=O,/,/,/,/,/,43*
CN(C)CC#Cc1ccc([C@@H]2[C@H]3CN(C(=O)C4CC4)CCCCN3[C@H]2CO)cc1,/,/,/,/,3,/
CN(C)c1ccc(/C=C/c2ccc3c4ccccc4ccc3[n+]2-c2ccccc2)cc1,8,156*,1,-1,/,-5
N#Cc1ccc(-c2ccc(C3[C@H]4CNC[C@@H]3N4C(=O)NC3CCCCC3)cc2)cc1 (some centres undefined),/,/,/,/,23*,/
COCCNc1nnc(SCC(=O)N(C)c2c(N)n(Cc3ccccc3)c(=O)[nH]c2=O)s1,-2,-6,-3,1,-1,1
COCC(=O)N1CC2(C1)[C@@H](c1ccccc1)[C@@H](CO)N2C(=O)c1ccccc1,/,0,-2,0,27*,/
C[C@H](CO)N1C[C@H](C)[C@@H](CN(C)S(=O)(=O)c2ccc(F)cc2)OCCCC[C@H](C)Oc2ccc(NC(=O)CCC(F)(F)F)cc2C1=O,/,1,5,-2,9,/
CO[C@@H]1CN(C)C(=O)c2cc(C#N)ccc2OC[C@H]2O[C@@H](CC[C@H]2OC)CCN(C)C(=O)[C@H]1C,/,2,-3,1,0,/

# Compound activity deposited in PubChem by Broad Institute.
